Legend:
[1] = substrate: CCCCCCCCCCCCC/C=C/[C@@H](O)[C@H](CO)NC(=O)CCCCCCCCCCCNc1ccc([N+](=O)[O-])c2nonc12; experiment: Activity of mouse neutral ceramidase after 30 mins by TLC-based fluorescence imaging
[2] = substrate: CCCCCCCCCCCCC/C=C/[C@@H](O)[C@H](CO)NC(=O)CCCCCCCCCCCNc1ccc([N+](=O)[O-])c2nonc12; experiment: (§1) Activity of human recombinant neutral ceramidase after 60 mins by Lineweaver-Burk plot analysis
Procedure, shortened: (§2)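 Human recombinant nCDase held at 20 ng/mL in 200 mM sodium acetate pH 7.0 with 200 mM NaCl and 0.1% Triton X-100. Substrate varied from 5 to 150 or 5 to 180 µM, DMSO <5%. Incubated 60 min at 37 °C, chloroform/methanol quench, TLC with fluorescence imaging. Kinetic constants from Lineweaver-Burk plots, mean ± SD of triplicate experiments.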

[3] = substrate: CCCCCCCCCCCCC/C=C/[C@@H](O)[C@H](CO)NC(=O)CCCCCCCCCCCOc1ccc2c(=O)cc3oc4cc(N(CC)CC)ccc4nc-3c2c1; experiment: as §1; procedure, shortened: as §2
[4] = substrate: CCCCCCCCCCCCCCCC(=O)N[C@@H](CO)[C@H](O)/C=C/CCCCCCCCCNc1ccc([N+](=O)[O-])c2nonc12; experiment: as §1; procedure, shortened: as §2
[5] = substrate: CCCCCCCCCCCCCCCC(=O)N[C@@H](CO)[C@H](O)/C=C/CCCCCCCCCOc1ccc2c(=O)cc3oc4cc(N(CC)CC)ccc4nc-3c2c1; experiment: as §1; procedure, shortened: as §2
[6] = substrate: CCCCCCCCCCCCC/C=C/[C@@H](O)[C@H](CO)NC(=O)CCCCCCCCCCCNc1ccc([N+](=O)[O-])c2nonc12; experiment: (§3) Activity of human recombinant neutral ceramidase assessed per ng of protein after 60 mins by Lineweaver-Burk plot analysis; procedure, shortened: as §2
[7] = substrate: CCCCCCCCCCCCC/C=C/[C@@H](O)[C@H](CO)NC(=O)CCCCCCCCCCCOc1ccc2c(=O)cc3oc4cc(N(CC)CC)ccc4nc-3c2c1; experiment: as §3; procedure, shortened: as §2
[8] = substrate: CCCCCCCCCCCCCCCC(=O)N[C@@H](CO)[C@H](O)/C=C/CCCCCCCCCNc1ccc([N+](=O)[O-])c2nonc12; experiment: as §3; procedure, shortened: as §2
[9] = substrate: CCCCCCCCCCCCCCCC(=O)N[C@@H](CO)[C@H](O)/C=C/CCCCCCCCCOc1ccc2c(=O)cc3oc4cc(N(CC)CC)ccc4nc-3c2c1; experiment: as §3; procedure, shortened: as §2
[10] = substrate: CCCCCCCCCCCCC/C=C/[C@@H](O)[C@H](CO)NC(=O)CCCCCCCCCCCNc1ccc([N+](=O)[O-])c2nonc12; experiment: (§4) Activity of human recombinant acid ceramidase expressed in baculovirus infected Sf9 cells after 150 mins by Lineweaver-Burk plot analysis
Procedure, shortened: (§5)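 Recombinant human aCDase expressed in insect cells, at a fixed enzyme level, in 200 mM sodium acetate pH 4.5 with 200 mM NaCl and 0.1% Triton X-100. Substrate varied from 5 to 150 µM or 5 to 180 µM, added from DMSO stocks (DMSO <5% v/v), 37 °C for 150 min. Chloroform/methanol extraction, TLC, fluorescence imaging of cleaved and uncleaved spots. KM, Vmax and kcat taken from Lineweaver-Burk plots, mean ± SD of three independent experiments.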

[11] = substrate: CCCCCCCCCCCCC/C=C/[C@@H](O)[C@H](CO)NC(=O)CCCCCCCCCCCOc1ccc2c(=O)cc3oc4cc(N(CC)CC)ccc4nc-3c2c1; experiment: as §4; procedure, shortened: as §5
[12] = substrate: CCCCCCCCCCCCCCCC(=O)N[C@@H](CO)[C@H](O)/C=C/CCCCCCCCCNc1ccc([N+](=O)[O-])c2nonc12; experiment: as §4; procedure, shortened: as §5
[13] = substrate: CCCCCCCCCCCCCCCC(=O)N[C@@H](CO)[C@H](O)/C=C/CCCCCCCCCOc1ccc2c(=O)cc3oc4cc(N(CC)CC)ccc4nc-3c2c1; experiment: as §4; procedure, shortened: as §5
[14] = substrate: CCCCCCCCCCCCC/C=C/[C@@H](O)[C@H](CO)NC(=O)CCCCCCCCCCCNc1ccc([N+](=O)[O-])c2nonc12; experiment: (§6) Activity of human recombinant acid ceramidase expressed in baculovirus infected Sf9 cells assessed per ug of protein after 150 mins by Lineweaver-Burk plot analysis; procedure, shortened: as §5
[15] = substrate: CCCCCCCCCCCCC/C=C/[C@@H](O)[C@H](CO)NC(=O)CCCCCCCCCCCOc1ccc2c(=O)cc3oc4cc(N(CC)CC)ccc4nc-3c2c1; experiment: as §6; procedure, shortened: as §5
[16] = substrate: CCCCCCCCCCCCCCCC(=O)N[C@@H](CO)[C@H](O)/C=C/CCCCCCCCCNc1ccc([N+](=O)[O-])c2nonc12; experiment: as §6; procedure, shortened: as §5
[17] = substrate: CCCCCCCCCCCCCCCC(=O)N[C@@H](CO)[C@H](O)/C=C/CCCCCCCCCOc1ccc2c(=O)cc3oc4cc(N(CC)CC)ccc4nc-3c2c1; experiment: as §6; procedure, shortened: as §5

B1: Neutral ceramidase (Mus musculus), Q9JHE3 (protein)
chain: MAKRTFSTLEAFLIFLLVIMTVITVALLTLLFVTSGTIENHKDSGNHWFSTTLGSTTTQPPPITQTPNFPSFRNFSGYYIGVGRADCTGQVSDINLMGYGKNGQNARGLLTRLFSRAFILADPDGSNRMAFVSVELCMISQRLRLEVLKRLESKYGSLYRRDNVILSAIHTHSGPAGFFQYTLYILASEGFSNRTFQYIVSGIMKSIDIAHTNLKPGKIFINKGNVANVQINRSPSSYLLNPQSERARYSSNTDKEMLVLKLVDLNGEDLGLISWFAIHPVSMNNSNHFVNSDNMGYAAYLFEQEKNKGYLPGQGPFVAGFASSNLGDVSPNILGPHCVNTGESCDNDKSTCPNGGPSMCMASGPGQDMFESTHIIGRIIYQKAKELYASASQEVTGPVLAAHQWVNMTDVSVQLNATHTVKTCKPALGYSFAAGTIDGVSGLNITQGTTEGDPFWDTLRDQLLGKPSEEIVECQKPKPILLHSGELTIPHPWQPDIVDVQIVTVGSLAIAAIPGELTTMSGRRFREAIKKEFALYGMKDMTVVIAGLSNVYTHYITTYEEYQAQRYEAASTIYGPHTLSAYIQLFRDLAKAIATDTVANMSSGPEPPFFKNLIASLIPNIADRAPIGKHFGDVLQPAKPEYRVGEVVEVIFVGANPKNSAENQTHQTFLTVEKYEDSVADWQIMYNDASWETRFYWHKGILGLSNATIYWHIPDTAYPGIYRIRYFGHNRKQELLKPAVILAFEGISSPFEVVTT
Protein B1 has a Km [1] of 22.3 µM and a Vmax [1] of 4.7 pmol/min.

B2: Neutral ceramidase (Homo sapiens), Q9NR71 (protein)
chain: MAKRTFSNLETFLIFLLVMMSAITVALLSLLFITSGTIENHKDLGGHFFSTTQSPPATQGSTAAQRSTATQHSTATQSSTATQTSPVPLTPESPLFQNFSGYHIGVGRADCTGQVADINLMGYGKSGQNAQGILTRLYSRAFIMAEPDGSNRTVFVSIDIGMVSQRLRLEVLNRLQSKYGSLYRRDNVILSGTHTHSGPAGYFQYTVFVIASEGFSNQTFQHMVTGILKSIDIAHTNMKPGKIFINKGNVDGVQINRSPYSYLQNPQSERARYSSNTDKEMIVLKMVDLNGDDLGLISWFAIHPVSMNNSNHLVNSDNVGYASYLLEQEKNKGYLPGQGPFVAAFASSNLGDVSPNILGPRCINTGESCDNANSTCPIGGPSMCIAKGPGQDMFDSTQIIGRAMYQRAKELYASASQEVTGPLASAHQWVDMTDVTVWLNSTHASKTCKPALGYSFAAGTIDGVGGLNFTQGKTEGDPFWDTIRDQILGKPSEEIKECHKPKPILLHTGELSKPHPWHPDIVDVQIITLGSLAITAIPGEFTTMSGRRLREAVQAEFASHGMQNMTVVISGLCNVYTHYITTYEEYQAQRYEAASTIYGPHTLSAYIQLFRNLAKAIATDTVANLSRGPEPPFFKQLIVPLIPSIVDRAPKGRTFGDVLQPAKPEYRVGEVAEVIFVGANPKNSVQNQTHQTFLTVEKYEATSTSWQIVCNDASWETRFYWHKGLLGLSNATVEWHIPDTAQPGIYRIRYFGHNRKQDILKPAVILSFEGTSPAFEVVTI
B2 showed a Km [2] of 190 µM, a Vmax [2] of 62.4 pmol/min and a Km [3] of 85.3 µM. The Vmax [3] was 10 pmol/min, the Km [4] was 193 µM and the Vmax [4] was 31.8 pmol/min. For the same protein, the Km [5] was 36.4 µM, the Vmax [5] was 5.3 pmol/min and the specific activity [6] was 3.1 pmol/min/ng. It also gave a specific activity [7] of 0.5 pmol/min/ng, a specific activity [8] of 1.6 pmol/min/ng and a specific activity [9] of 0.26 pmol/min/ng.

B3: Acid ceramidase (Homo sapiens), Q13510 (protein)
chain: MPGRSCVALVLLAAAVSCAVAQHAPPWTEDCRKSTYPPSGPTYRGAVPWYTINLDLPPYKRWHELMLDKAPVLKVIVNSLKNMINTFVPSGKIMQVVDEKLPGLLGNFPGPFEEEMKGIAAVTDIPLGEIISFNIFYELFTICTSIVAEDKKGHLIHGRNMDFGVFLGWNINNDTWVITEQLKPLTVNLDFQRNNKTVFKASSFAGYVGMLTGFKPGLFSLTLNERFSINGGYLGILEWILGKKDVMWIGFLTRTVLENSTSYEEAKNLLTKTKILAPAYFILGGNQSGEGCVITRDRKESLDVYELDAKQGRWYVVQTNYDRWKHPFFLDDRRTPAKMCLNRTSQENISFETMYDVLSTKPVLNKLTVYTTLIDVTKGQFETYLRDCPDPCIGW
In the case of B3, the Km [10] is reported as 86.9 µM, the Vmax [10] is reported as 4.4 pmol/min and the Km [11] is reported as 110 µM. For the same protein, the Vmax [11] was 7.2 pmol/min, the Km [12] was 204 µM and the Vmax [12] was 12.2 pmol/min. It also gave a Km [13] of 81.8 µM, a Vmax [13] of 3.9 pmol/min and a specific activity [14] of 0.0882 pmol/min/µg. For the same protein, the specific activity [15] was 0.143 pmol/min/µg, the specific activity [16] was 0.244 pmol/min/µg and the specific activity [17] was 0.078 pmol/min/µg.

— ChEMBL document CHEMBL2146367, “Novel fluorescent ceramide derivatives for probing ceramidase substrate specificity” (Bioorg Med Chem, 2012)
